Assay results published in article PMC4257110 (International Journal of Nanomedicine, 2014).
≈ marks a conversion by molar mass, not a printed value.

Columns and labels:
[1] = assay type: physicochemical; conditions: PLGA NPs loaded with TS IIA, Sal B, PNS; PLGA L:G 50:50; RP-HPLC
How it was run: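 Free drug: a dialysis bag (8–14 kDa cutoff) holding 2 mL saline with 0.2% SDS was placed in 25 mL nanosuspension for 12 h, and the bag contents were assayed by HPLC. Total drug: 1 mL nanosuspension dissolved in acetonitrile, extracted with methanol, 0.22-μm filtered. C18 column, 25°C, acetonitrile/0.05% phosphoric acid gradient, 1.0 mL/min, 203 nm (PNS) or 280 nm (TS IIA, Sal B). EE calculated from free and total drug.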

[2] = In vitro release of TS IIA, Sal B and PNS from PLGA NPs and of free drugs; assay type: physicochemical; conditions: saline containing 0.2% SDS, dialysis, 37°C; for released from NPs: PLGA NPs loaded with TS IIA, Sal B, PNS, within 72 hours; for free drug released: free drugs (control), first 6 hours
How it was run: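 Dialysis release: a sealed bag with sample dispersed in 2.0 mL saline plus 0.2% (w/v) SDS was immersed in 30 mL of the same medium at 37°C with horizontal shaking at 100 rpm. 1 mL of medium was withdrawn at set intervals and drug content measured by HPLC.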

[3] = Pharmacokinetics of TS IIA, Sal B and PNS; assay type: in vivo, guinea pigs; conditions: RW administration, NPs versus compound solution, not dose-normalised
How it was run: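 Guinea pigs (250–300 g; 78, two groups) received round-window dosing of loaded PLGA NPs (12.43 μg/kg TS IIA, 766.38 μg/kg Sal B, 1.05/2.08/2.31 mg/kg R1/Rg1/Rb1) or solution in ethanol/glycerol/PEG 400 2:1:2 (0.73, 8, 3.13/4.38/3.82 mg/kg); saline blank. At 0.17–36 h under anesthesia, perilymph was drawn through the RWM and plasma taken from cardiac blood. Acetic ether (TS IIA, Sal B) or methanol (PNS) extraction, HPLC; n=3.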

[4] = Maximum solubility in mixed solvents; assay type: physicochemical; conditions: mixed solvents (ethanol/glycerol/PEG 400 = 2:1:2), organic solvent or mixture
[5] = In vitro release of coumarin-6 from PLGA NPs; assay type: physicochemical; conditions: PBS (pH 7.4), 72 hours, 37°C
How it was run: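 A dialysis bag holding 3.0 mL nanosuspension plus 2.0 mL PBS pH 7.4 sat in 15 mL PBS pH 7.4 at 37°C, stirred at 100 rpm. At set time points 1 mL of medium was withdrawn and replaced with fresh medium, and coumarin-6 was quantified by HPLC.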

[6] = assay type: in vivo, guinea pigs
[7] = PL, guinea pigs, RW administration, NPs versus solution

entrapment efficiency of the NPs [1] | released from NPs [2] | free drug released [2] | AUC0–t in the PL, NPs greater compared with compound solution [3] | Cmax in the PL, NPs higher compared with compound solution [3] | solubility [4] | in vitro cumulative release of coumarin-6 from the NPs [5] | AUC0–t in PL, NPs higher than coumarin-6 solution [6, 7] | Cmax in PL, NPs higher than coumarin-6 solution [6, 7] | time up to which coumarin-6 was found in the PL ([6]; RW administration of coumarin-6 NPs) | time after which no coumarin-6 was detected in PL ([6]; RW administration of coumarin-6 solution) | coumarin-6 detected in the plasma ([6]; plasma of several guinea pigs, RW administration of coumarin-6 NPs or solution) | Molecule
37.87% | completely released | > 79% | 4.0 fold | 14.4 fold |  |  |  |  |  |  |  | CC(C)=CCC[C@](C)(O[C@@H]1O[C@H](CO)[C@@H](O)[C@H](O)[C@H]1O)[C@H]1CC[C@]2(C)[C@@H]1[C@H](O)C[C@@H]1[C@@]3(C)CC[C@H](O)C(C)(C)[C@@H]3[C@@H](O[C@@H]3O[C@H](CO)[C@@H](O)[C@H](O)[C@H]3O[C@@H]3OC[C@@H](O)[C@H](O)[C@H]3O)C[C@]12C [R1, notoginsenoside R1]
93.56% | 76.0% | > 79% | 7.1 fold | 16.7 fold |  |  |  |  |  |  |  | CC(C)=CCC[C@](C)(O[C@@H]1O[C@H](CO[C@@H]2O[C@H](CO)[C@@H](O)[C@H](O)[C@H]2O)[C@@H](O)[C@H](O)[C@H]1O)[C@H]1CC[C@]2(C)[C@@H]1[C@H](O)C[C@@H]1[C@@]3(C)CC[C@H](O[C@@H]4O[C@H](CO)[C@@H](O)[C@H](O)[C@H]4O[C@@H]4O[C@H](CO)[C@@H](O)[C@H](O)[C@H]4O)C(C)(C)[C@@H]3CC[C@]12C [Rb1, ginsenoside Rb1]
44.98% | 76.2% | > 79% | 3.1 fold | 10.0 fold |  |  |  |  |  |  |  | CC(C)=CCC[C@](C)(O[C@@H]1O[C@H](CO)[C@@H](O)[C@H](O)[C@H]1O)[C@H]1CC[C@]2(C)[C@@H]1[C@H](O)C[C@@H]1[C@@]3(C)CC[C@H](O)C(C)(C)[C@@H]3[C@@H](O[C@@H]3O[C@H](CO)[C@@H](O)[C@H](O)[C@H]3O)C[C@]12C [Rg1, ginsenoside Rg1]
91.81% | 23.6% | > 79% |  |  | 1.83 mg/mL (≈ 6.22 mM) |  |  |  |  |  |  | Cc1coc2c1C(=O)C(=O)c1c-2ccc2c1CCCC2(C)C [TS IIA, tanshinone IIA]
 |  |  |  |  |  | < 2% | 4.7 fold | 10.9 fold | up to 96 hours | 36 h | An infinitesimal amount | CCN(CC)c1ccc2cc(-c3nc4ccccc4s3)c(=O)oc2c1 [coumarin-6]
92.88% | 93.0% | > 79% |  |  |  |  |  |  |  |  |  | salvianolic acid B [Sal B]
